In ChEMBL document CHEMBL2202989, “New adamantane phenylalkylamines with σ-receptor binding affinity and anticancer activity, associated with putative antagonism of neuropathic pain” (J Med Chem, 2012):

Columns and labels:
PC-3 [1] = assay: Cell cycle arrest in human PC3 cells assessed as accumulation at S phase at 5 uM after 24 hrs using propidium iodide staining by FACS analysis (reference value: 42 %); type: functional
PC-3 [2] = assay: Induction of apoptosis in human PC3 cells assessed as cleaved caspase3 containing cells at 50 uM by antibody-based FACS analysis (reference value: 3.2%); type: functional
PC-3 [3] = assay: Cell cycle arrest in human PC3 cells assessed as accumulation at G1 phase at 50 uM after 24 hrs using propidium iodide staining by FACS analysis (reference value: 36 %); type: functional
IGROV-1 [4] = assay: Cell cycle arrest in human IGROV1 cells assessed as accumulation at G2 phase at 5 uM after 24 hrs using propidium iodide staining by FACS analysis (reference value: 19 %); type: functional
[5] = Displacement of [3H]1,3-di-otolylguanidine from sigma 2 receptor in rat cerebral cortex membranes; type: cell membranes, Membrane
Summary of the method: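 Rat cerebral cortex membranes incubated with 5 nM [3H]DTG plus 300 nM (+)-pentazocine to mask σ1 sites, together with a range of test concentrations, 2 h at 22 °C in Tris-HCl, pH 7.4. Nonspecific binding defined with 10 μM haloperidol.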

PC-3 [6] = assay: Induction of apoptosis in human PC3 cells assessed as early apoptosis at 0.5 uM using annexin V/7-AAD by FACS analysis (reference value: 5 %); type: functional
NHDF = assay: (§1) Growth inhibition of human NHDF cells after 48 hrs by SRB assay; type: cell-based; details: nhdf, 48 h
Summary of the method: (§2)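 Cells grown in RPMI 1640 with 5% heat-inactivated FCS, 2 mM L-glutamine and antibiotics, 37 °C, 5% CO2. Seeded at 3500–30000 cells/well and left 24 h before dosing. DMSO solutions added at 10-fold dilutions from 100 to 0.01 μM for 48 h. Cells TCA-fixed and SRB-stained, absorbance read at 540 nm; GI50 derived against the time-zero plate.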

[7] = as §1; type: cell-based; details: NHDF cells; summary of the method: as §2
BXPC-3 [8] = assay: Induction of apoptosis in human BxPC3 cells assessed as early apoptosis at 0.5 uM using annexin V/7-AAD by FACS analysis (reference value: 9 %); type: functional
BXPC-3 [9] = assay: Induction of apoptosis in human BxPC3 cells assessed as early apoptosis at 5 uM using annexin V/7-AAD by FACS analysis (reference value: 9 %); type: functional
PC-3 [10] = assay: Induction of apoptosis in human PC3 cells assessed as late apoptosis at 5 uM using annexin V/7-AAD by FACS analysis (reference value: 3 %); type: functional
PC-3 [11] = assay: Cell cycle arrest in human PC3 cells assessed as accumulation at G2 phase at 0.5 uM after 24 hrs using propidium iodide staining by FACS analysis (reference value: 12 %); type: functional
PC-3 [12] = assay: Induction of apoptosis in human PC3 cells assessed as healthy cells at 0.5 uM using annexin V/7-AAD by FACS analysis (reference value: 91 %); type: functional
Mus musculus = assay: Toxicity in SCID mouse assessed as mortality at 40 to 55 mg/kg, ip for 2 to 3 weeks; type: organism-based; set-up: route intraperitoneal; details: in vivo
Summary of the method: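 CD-1 (male and female) and SCID mice dosed ip at 40−55 mg/kg in 5% Tween 80 for chronic 2−3 week regimens. Deaths and body weight loss compared with vehicle (Tween 80 or Cremophor) and reference-drug groups. Weight loss, neurological, behavioral and dietary changes recorded as toxicity signs.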

PC-3 [13] = assay: Cell cycle arrest in human PC3 cells assessed as accumulation at G1 phase at 0.5 uM after 24 hrs using propidium iodide staining by FACS analysis (reference value: 36 %); type: functional
PC-3 [14] = assay: Induction of apoptosis in human PC3 cells assessed as late apoptosis at 15 uM using annexin V/7-AAD by FACS analysis (reference value: 3 %); type: functional
Summary of the method: (§3)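 Cells plated 24 h before treatment, then exposed 24 h to 0.5, 5, 15 or 50 μM compound (final DMSO 0.5%); vehicle controls included. Cells scraped and stained with annexin V-FITC and 7-AAD for 15 min on ice in the dark. Flow cytometry with 488 nm excitation, 10,000 gated cells. Early apoptosis was annexin V+/7-AAD−, late was annexin V+/7-AAD+.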

BXPC-3 [15] = assay: Cell cycle arrest in human BxPC3 cells assessed as accumulation at G2 phase at 0.5 uM after 24 hrs using propidium iodide staining by FACS analysis (reference value: 12 %); type: functional
Summary of the method: (§4)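 Cells were plated 24 h before treatment and exposed for 24 h at final 0.5, 5, 15 and 50 μM in 0.5% DMSO, against vehicle-treated controls. Cells were then trypsinised and fixed in cold ethanol for 3 h at 4 °C. They were stained in a mix of RNase (200 μg/mL) and PI (1 mg/mL) for 45 min at room temperature in the dark. Flow cytometry used 488 nm excitation and 10 000 gated cells. Phase percentages were assigned from DNA content.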

IGROV-1 [16] = assay: Induction of apoptosis in human IGROV1 cells assessed as total apoptotic death at 0.5 uM using annexin V/7-AAD by FACS analysis (reference value: 13 %); type: functional; summary of the method: as §3
BXPC-3 [17] = assay: Antitumor activity against human BxPC3 cells xenografted in SCID mouse assessed as tumor growth inhibition at 45 mg/kg, ip administered 3 consecutives days per week for three cycles measured after 3 cycles relative to control; type: functional; details: BXPC-3, ip, route intraperitoneal, read-out: TGI
Summary of the method: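 BxPC3 xenografts were grown in SCID mice from inocula of 10^6 exponentially growing cells, with 10 mice (20 tumors) per group. Treatment started ip once tumors averaged about 100 mm3. The test agent was given in 5% Tween 80 and gemcitabine in water for injection. Tumor volume was measured by caliper twice weekly and %ΔT/ΔC was computed; two-tailed Student's t test.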

PC-3 [18] = assay: Cell cycle arrest in human PC3 cells assessed as accumulation at sub G1 phase at 15 uM after 24 hrs using propidium iodide staining by FACS analysis (reference value: 4 %); type: functional
BXPC-3 [19] = assay: Cell cycle arrest in human BxPC3 cells assessed as accumulation at sub G1 phase at 15 uM after 24 hrs using propidium iodide staining by FACS analysis (reference value: 9 %); type: functional; summary of the method: as §4
IGROV-1 [20] = assay: Cell cycle arrest in human IGROV1 cells assessed as accumulation at sub G1 phase at 5 uM after 24 hrs using propidium iodide staining by FACS analysis (reference value: 4 %); type: functional
IGROV-1 [21] = assay: Cell cycle arrest in human IGROV1 cells assessed as accumulation at sub G1 phase at 50 uM after 24 hrs using propidium iodide staining by FACS analysis (reference value: 4 %); type: functional
BXPC-3 [22] = assay: Induction of apoptosis in human BxPC3 cells assessed as total apoptotic death at 0.5 uM using annexin V/7-AAD by FACS analysis (reference value: 18 %); type: functional; summary of the method: as §3
BXPC-3 [23] = assay: Induction of apoptosis in human BxPC3 cells assessed as cleaved caspase3 containing cells at 5 uM by antibody-based FACS analysis (reference value: 8.2 %); type: functional
BXPC-3 [24] = assay: Cell cycle arrest in human BxPC3 cells assessed as accumulation at sub G1 phase at 5 uM after 24 hrs using propidium iodide staining by FACS analysis (reference value: 9 %); type: functional; summary of the method: as §4

CN1CCN(CCCc2ccc(C(c3ccccc3)C34CC5CC(CC(C5)C3)C4)cc2)CC1 (configuration not stated)
Activity (PC-3 [1]): 36% | Activity (PC-3 [2]): 4% | Activity (PC-3 [3]): 29% | Activity (IGROV-1 [4]): 21% | IC50 [5]: 0.085 µM | Activity (PC-3 [6]): 3% | LC50 (NHDF): 100 µM | TGI (NHDF): 78.2 µM | GI50 at 48 h [7]: 9.68 µM | Activity (BXPC-3 [8]): 10% | Activity (BXPC-3 [9]): 11% | Activity (PC-3 [10]): 2% | Activity (PC-3 [11]): 15% | Activity (PC-3 [12]): 95% | Activity (Mus musculus): Non-toxic | Activity (PC-3 [13]): 34% | Activity (PC-3 [14]): 7% | Activity (BXPC-3 [15]): 11% | Activity (IGROV-1 [16]): 11% | inhibition in vivo at 45 mg/kg (BXPC-3 [17]): 37.2% | Activity (PC-3 [18]): 25% | Activity (BXPC-3 [19]): 24% | Activity (IGROV-1 [20]): 4% | Activity (IGROV-1 [21]): 18% | Activity (BXPC-3 [22]): 17% | Activity (BXPC-3 [23]): 4% | Activity (BXPC-3 [24]): 8%
